Screens deposited in PubChem by several laboratories.
APOBEC3G inh = APOBEC3G (human) deaminase inhibition | Q9HC16 | recombinant A3G, ssDNA deamination FAM/TAMRA fluorescence | inhibition, % at 20 µM | 330,000 compounds, 0.28% hits | AID 493012;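 active = inhibition of at least 40% at 20 µM, with no more than 30% in the related APOBEC3A deaminase screen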;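 also: plate controls were DMSO wells with A3G for no effect and wells lacking A3G enzyme for full effect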
ARFGAP1 inhibitor = inhibitors of rat ARFGAP1 | inhibition, % at 16.5 µM | Arfgap1-stimulated ARF1 GTP hydrolysis, GDP FP detection | AID 651572 | 360,000 compounds, 0.26% hits;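 active = inhibition above a per-plate limit, mean inhibition of low control wells plus 3 SD, cut at about 25% in these data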;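 also: 0% = DMSO wells with enzyme and 100% = wells lacking Arfgap1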
Target sequence (Q62848 1-136 limits assumed): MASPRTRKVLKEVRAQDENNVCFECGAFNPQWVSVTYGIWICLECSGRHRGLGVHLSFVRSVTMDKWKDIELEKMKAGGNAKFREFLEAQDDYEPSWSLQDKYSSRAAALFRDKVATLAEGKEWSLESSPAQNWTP
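Assay system: purified rat His6-Arfgap1 residues 1-136 (GAP domain); Reagent: human Δ17 ARF1 bound to GTP; Dosing: 16.5 µM single point, 1.26% DMSO; Times: GTP hydrolysis reaction 2 h at 25 °C; Signal: FP, GDP Alexa 633 tracer displaced from anti-GDP antibody, 620/688 nm; Measure: % inhibition from polarization.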
SUMO Mot1 rescue = SUMOylation pathway inhibition by Mot1-301 growth rescue; 320,000 compounds, 1% hits; S. cerevisiae Mot1-301 growth rescue, ATP luminescence, 38.5C; percent above DMSO median, 100 means doubled; growth rescue, % at 18.8 µM; AID 2716;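 active = every valid replicate shows activation above 250% relative to neutral control wells; inactive = the rest, any valid replicate at or below 250%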;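 also: OY570 slx delta 5 strain wells were the positive control but not used for scaling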
Statin myotox sup = suppressors of simvastatin-induced myotoxicity in C2C12 myotubes | ATP luminescence, 48 h; scaled: DMSO 0, geranylgeraniol control 100 | rescue of ATP level, % at 7.49 µM | 330,000 compounds, 0.78% hits | AID 602340;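 active = mean ATP rescue above about 67%, or every replicate alone reaching that limit, limit read from the data, passing the limit was not always enough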;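 also: myotubes were challenged with 10 µM simvastatin during compound exposure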
APOBEC3A inh = blocks human APOBEC3A ssDNA deamination. P31941. recombinant A3A, FAM/TAMRA ssDNA deamination fluorescence. inhibition, % at 20 µM. 330,000 compounds, 0.41% hits. AID 493011;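 active = at least 40% inhibition at 20 µM here, with at most 30% in a related deaminase screen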;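 also: plate controls were A3A with DMSO for no effect and wells lacking A3A enzyme for full effect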
ASAP1 GAP inh = inhibitors of human ASAP1 ArfGAP activity | ASAP1-stimulated ARF1 GTP hydrolysis, GDP FP detection | inhibition, % at 16.5 µM | Q9ULH1 | 360,000 compounds, 0.19% hits | AID 624377; in the data active = inhibition above about 25%;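 also: 0% = vehicle with enzyme and substrate and 100% = no enzyme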
Target sequence (Q9ULH1 325-724 limits assumed): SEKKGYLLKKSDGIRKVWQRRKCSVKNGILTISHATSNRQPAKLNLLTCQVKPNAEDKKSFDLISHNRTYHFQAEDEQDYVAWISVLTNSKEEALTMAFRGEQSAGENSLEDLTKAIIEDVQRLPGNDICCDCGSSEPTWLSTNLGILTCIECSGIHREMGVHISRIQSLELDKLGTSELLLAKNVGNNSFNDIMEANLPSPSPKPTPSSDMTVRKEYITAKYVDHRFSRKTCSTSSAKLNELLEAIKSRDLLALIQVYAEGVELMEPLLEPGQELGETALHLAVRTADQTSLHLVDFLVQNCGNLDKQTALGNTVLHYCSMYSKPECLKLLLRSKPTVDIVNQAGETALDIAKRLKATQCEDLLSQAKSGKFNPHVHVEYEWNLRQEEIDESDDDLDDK
* marks the source's active call; other numbers are inactive results; . = no result given. Most compounds without a hit are left out; they make up all but 2.1% or so of the library.

SMILES	APOBEC3G inh	ARFGAP1 inhibitor	SUMO Mot1 rescue	Statin myotox sup	APOBEC3A inh	ASAP1 GAP inh
O=C(C[C@H]1C[C@H]2c3cc(NC(=O)NC4CCCC4)ccc3O[C@H]2[C@H](CO)O1)NCc1ccccc1F	.	.	.	0	.	.
C/C=C/c1cnc2c(c1)C(=O)N([C@@H](C)CO)C[C@@H](C)[C@@H](CN(C)Cc1ccncc1)O2	.	.	.	6	.	.
O=C(OCC(=O)N1CCOCC1)c1ccccc1SCC(=O)N1CCCC1	-4	2	-5	118*	-1	-16
C[C@@H]1CN([C@H](C)CO)C(=O)Cc2cc(NS(=O)(=O)c3ccccc3)ccc2O[C@H]1CN(C)S(=O)(=O)c1cn(C)cn1	.	.	.	4	.	.
Nc1cc(Oc2cccnc2)cc([N+](=O)[O-])c1	.	13	.	.	.	0
COc1cc2c(cc1OC)-c1cc(Nc3ccc(N(C)C)cc3)nc(=O)n1CC2	-3	1	-16	.	-5	-3
C[C@H](CO)N1C[C@H](C)[C@@H](CN(C)Cc2ccc(C(F)(F)F)cc2)Oc2ccc(NS(=O)(=O)c3ccc(Cl)cc3)cc2CC1=O	.	.	.	112*	.	.
CC=Cc1ccc2n(c1=O)C[C@@H]1[C@@H](CO)[C@H](C(=O)N3CCCCC3)[C@H]2N1Cc1ccccn1 (mixture of isomers)	.	.	.	8	.	.
O=C(C[C@@H]1C=C[C@H](NC(=O)c2cccc(F)c2)[C@H](CO)O1)NCc1ccccc1	.	.	.	-7	.	.
O=C(C1COc2ccccc2O1)N1CCN(c2nc3ccc([N+](=O)[O-])cc3s2)CC1 (stereo not given)	-4	-6	535*	.	4	-5
Cc1ccn2c(=O)nc(SCC(=O)N3CCCCCC3)nc2c1	-4	-7	-17	-7	-1	4
COCCNC(=O)C(c1cccs1)N(CCc1ccccc1)C(=O)Cn1nnc2ccccc21 (stereo not given)	-2	-2	-5	15	-3	11
Cc1ccc(Nc2ccc(N)cc2S(=O)(=O)O)cc1	-4	-4	-4	6	6	-4
Cc1cc(C(=O)COC(=O)CN=C2NS(=O)(=O)c3ccccc32)c(C)n1CCc1ccc(Cl)cc1	-2	13	11	112*	1	2
Cc1ccc(S(=O)(=O)N2CCOCC2)cc1C(=O)NC1CCCCC1	-8	9	-7	71*	-5	-1
C[C@H](CO)N1C[C@H](C)[C@@H](CN(C)S(=O)(=O)c2ccc(Cl)cc2)Oc2ccc(NC(=O)Nc3ccc(C(F)(F)F)cc3)cc2CC1=O	.	.	.	-17	.	.
O=C1NC(=NCc2ccccc2)NC1(c1ccccc1)c1ccccc1	.	-1	.	101*	.	3
O=C1N/C(=C\c2ccccc2)c2ccccc21	-6	7	35	-144	4	1
CC[C@H]1CN2CCc3cc(OC)c(OC)cc3C2C[C@@H]1C[C@H]1NCCc2cc(OC)c(OC)cc21 (stereo not given in full)	-3	10	.	81*	-2	10
CCc1ccccc1N(CC)C(=O)c1cn(C)c(=O)c2cc(OC)c(OC)cc12	-2	-4	1	95*	0	-1
Cc1ccc2cc(CN(Cc3ccco3)C(=O)NCc3ccccc3)c(=O)[nH]c2c1C	4	0	-5	16	-6	9
CN(C)c1ccc(C=C2C(=O)OC(C)(C)OC2=O)cc1	-7	-3	-3	0	-4	-2
CCCCc1ccc(-c2nc(N)n[nH]2)cc1	-7	-8	840*	-17	-4	-5
O=C(O)CCCCCN1C(=O)/C(=C\c2ccc(-c3ccc(Cl)cc3)o2)SC1=S	-1	-13	-9	133*	1	6
Cc1noc(N)c1C(=O)Nc1ccc(F)c(Cl)c1	-6	-22	-20	130*	0	-5
SMILES	APOBEC3G inh	ARFGAP1 inhibitor	SUMO Mot1 rescue	Statin myotox sup	APOBEC3A inh	ASAP1 GAP inh
Cc1cc(C)n(CCc2nc(-c3cc4ccccc4o3)cs2)n1	-2	12	21	25	-3	12
CNC[C@H]1OCCCC[C@H](C)Oc2ccc(NC(=O)Nc3c(C)noc3C)cc2C(=O)N([C@@H](C)CO)C[C@@H]1C	.	.	.	53	.	.
COc1cccc(OC)c1C(=O)N1CCN(S(=O)(=O)c2ccc(C)cc2)CC1	-1	-5	5	126*	0	-1
C[C@H](CO)N1C[C@H](C)[C@@H](CN(C)Cc2ccc(Cl)c(Cl)c2)Oc2ccc(NS(=O)(=O)c3ccc(F)cc3)cc2CC1=O	.	.	.	112*	.	.
CO[C@@H]1CN(C)C(=O)c2ccc(NC(C)=O)cc2OC[C@H](C)N(Cc2ccncc2)C[C@@H]1C	.	.	.	-9	.	.
Cc1ccc2c(c1)nc(NCCO)n2C	2	5	-4	91*	4	1
CCOC(=O)c1cnc2ccc(OCC)cc2c1N1CCN(c2ccccc2)CC1	-3	-1	499	81*	-3	4
CNC(=O)C[C@@H]1CC[C@@H]2[C@H](COC[C@@H](O)CN2Cc2ccc(Cl)c(Cl)c2)O1	.	.	.	24	.	.
Cc1ccc(C(=O)/C=C/c2c[nH]c3ccccc23)cc1	-5	2	-12	14	-1	-9
CS(=O)(=O)N1CCN(C(=O)c2cc(-c3ccncc3)nc3ccc(Cl)cc23)CC1	-9	-3	4	108*	-5	1
CNC(=O)C[C@@H]1CC[C@H]2[C@@H](COc3ccc(NC(=O)c4ccc(F)cc4)cc3C(=O)N2C)O1	.	.	.	4	.	.
COc1ccc(C2NC(=O)CS2)cc1OC (stereo not given)	-10	-3	158	-1	-5	2
CC(Cl)C(=O)NN=C(c1ccccc1)c1ccccc1 (stereo not given)	-11	0	468*	6	-2	-2
COc1c(Cl)cc(Cl)cc1C(=O)n1nc(C)cc1C	-2	-7	7	98*	-2	-20
CCOC(=O)c1cnc(SC)nc1Oc1cccc(NS(=O)(=O)c2ccc(C)cc2)c1	-2	7	2	90*	2	0
Cc1noc(C)c1COc1cccc(C(=O)Nc2ccccc2)c1	-10	-17	.	1	-3	-4
CN(C)CCNc1nc(S(=O)(=O)c2ccccc2)c(Cl)s1	-3	5	355*	.	-7	8
C[C@@H]1CN([C@H](C)CO)C(=O)Cc2cc(NS(=O)(=O)c3cn(C)cn3)ccc2O[C@@H]1CN(C)Cc1ccc(-c2ccccc2)cc1	.	.	.	82*	.	.
CCc1nnc(NC(=O)C2CCN(C(=O)c3ccco3)CC2)s1	-2	-2	7	4	-1	6
C/C=C/c1ccc([C@H]2[C@H](CO)N(C(=O)CC)[C@H]2CNC(=O)CC2CC2)cc1	.	.	.	-12	.	.
